ChEMBL document CHEMBL1806434, “Acyclic nucleoside phosphonates with a branched 2-(2-phosphonoethoxy)ethyl chain: efficient synthesis and antiviral activity” (Bioorg Med Chem, 2011)
Activity calls are given as the source filed them. The calls are words filed in the database; no cut-off is given here.

What was measured:
Human alphaherpesvirus 1 [1] = assay: Antiviral activity against Herpes simplex virus 1 strain KOS assessed as reduction of virus induced cytopathicity by cell based assay; type: functional, organism-based; details: Human alphaherpesvirus 1, KOS
Summary of the method: (§1)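 Confluent cell monolayers infected with 100 CCID50 virus, or 20 PFU for plaque assays, then incubated with serial compound dilutions. Host cells listed for the non-HIV panel are HEL fibroblasts, Vero, HeLa, CRFK or MDCK. Cytopathicity is scored, or plaques counted for VZV, once infected untreated controls reach full CPE.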

FM3A = assay: Cytostatic activity against mouse FM3A cells; type: functional
Human alphaherpesvirus 3 [2] = assay: Antiviral activity against thymidine kinase-deficient Varicella-zoster virus 07/1 assessed as reduction of virus induced cytopathicity by cell based assay; type: functional, organism-based; details: Human alphaherpesvirus 3, 07/1; summary of the method: as §1
Human alphaherpesvirus 2 = assay: Antiviral activity against Herpes simplex virus 2 strain G assessed as reduction of virus induced cytopathicity by cell based assay; type: functional, organism-based; details: Human alphaherpesvirus 2, strain G; summary of the method: as §1
[3] = Selectivity index, ratio CC50 for human HEL cells to EC50 for thymidine kinase-deficient acyclovir-resistant Herpes simplex virus 1 strain KOS; type: toxicity, cell-based; details: read-out: Ratio CC50/EC50
Summary of the method: (§2)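 HEL fibroblasts seeded at 5 × 10^3 cells/well and allowed to grow 24 h. Medium with compound dilutions is then added and cells are incubated 3 days at 37 °C before Coulter counting. CC50, the concentration halving cell number relative to untreated controls, is read from plots. SI is CC50 divided by the antiviral EC50 from the CPE or plaque-reduction assay in HEL cells.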

Human alphaherpesvirus 1 [4] = assay: Antiviral activity against thymidine kinase-deficient acyclovir-resistant Herpes simplex virus 1 strain KOS assessed as reduction of virus induced cytopathicity by cell based assay; type: functional, organism-based; details: Human alphaherpesvirus 1, KOS; summary of the method: as §1
Punta Toro virus = assay: Antiviral activity against Punta Toro virus assessed as reduction of virus induced cytopathicity by cell based assay; type: functional, organism-based
Summary of the method: (§3)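 Confluent cell monolayers in 96-well plates (HEL, Vero, HeLa, CRFK or MDCK; the cell type per virus is not specified) infected with 100 CCID50 virus or 20 PFU and incubated with serial compound dilutions. Cytopathicity scored once it was complete in untreated infected controls.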

[5] = Selectivity index, ratio CC50 for human HEL cells to EC50 for Herpes simplex virus 1 strain KOS; type: toxicity, cell-based; details: read-out: Ratio CC50/EC50; summary of the method: as §2
[6] = Selectivity index, ratio CC50 for human HEL cells to EC50 for Herpes simplex virus 2 strain G; type: toxicity, cell-based; details: read-out: Ratio CC50/EC50; summary of the method: as §2
Human alphaherpesvirus 3 [7] = assay: Antiviral activity against Varicella-zoster virus strain OKA expressing thymidine kinase assessed as reduction of virus induced cytopathicity by cell based assay; type: functional; details: Human alphaherpesvirus 3, strain Oka vaccine; summary of the method: as §1
Human betaherpesvirus 5 = assay: Antiviral activity against Human cytomegalovirus Davis assessed as reduction of virus induced cytopathicity by cell based assay; type: functional, organism-based; details: Human betaherpesvirus 5, Davis; summary of the method: as §1
[8] = tested on: Mammalian orthoreovirus 1; assay: Antiviral activity against Reovirus-1 assessed as reduction of virus induced cytopathicity by cell based assay; type: functional, organism-based; summary of the method: as §3
[9] = Cytotoxicity against human HEL cells assessed as alteration of cell morphology after 3 days by microscopic analysis; type: cell-based
Summary of the method: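 MCC taken as the lowest compound concentration producing microscopically detectable alteration of HEL fibroblast morphology.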

[10] = Selectivity index, ratio CC50 for human HEL cells to EC50 for Human cytomegalovirus Davis; type: toxicity, cell-based; details: read-out: Ratio CC50/EC50; summary of the method: as §2
[11] = Selectivity index, ratio CC50 for human HEL cells to EC50 for thymidine kinase-deficient Varicella-zoster virus YS/R; type: toxicity, cell-based; details: read-out: Ratio CC50/EC50; summary of the method: as §2
Vaccinia virus = assay: Antiviral activity against Vaccinia virus Lederle assessed as reduction of virus induced cytopathicity by cell based assay; type: functional, organism-based; details: Orthopoxvirus vaccinia; summary of the method: as §1
[12] = Selectivity index, ratio CC50 for human HEL cells to EC50 for Vaccinia virus Lederle; type: toxicity, cell-based; details: read-out: Ratio CC50/EC50; summary of the method: as §2
L1210 = assay: Cytostatic activity against mouse L1210 cells; type: functional
[13] = tested on: Vesicular stomatitis virus; assay: Antiviral activity against Vesicular stomatitis virus assessed as reduction of virus induced cytopathicity by cell based assay; type: functional, organism-based; summary of the method: as §1
[14] = Selectivity index, ratio CC50 for human HEL cells to EC50 for Varicella-zoster virus strain OKA expressing thymidine kinase; type: toxicity, cell-based; details: read-out: Ratio CC50/EC50; summary of the method: as §2
[15] = tested on: Human immunodeficiency virus 2; assay: Antiviral activity against Human immunodeficiency virus type 2 ROD infected in human CEM cells assessed as HIV-induced CEM giant cell formation after 4 days by microscopy; type: functional, organism-based; details: Human immunodeficiency virus 2, ISOLATE ROD, CCRF-CEM, 96 h
Summary of the method: (§4)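 Human CEM cells (~3 × 10^5 cells/ml) infected with 100 CCID50/ml of HIV-1 (IIIB) or HIV-2 (ROD), then seeded into wells holding compound dilutions. After 4 days at 37 °C, HIV-induced giant cell formation is scored by microscopy.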

Human alphaherpesvirus 3 [16] = assay: Antiviral activity against thymidine kinase-deficient Varicella-zoster virus YS/R assessed as reduction of virus induced cytopathicity by cell based assay; type: functional, organism-based; details: Human alphaherpesvirus 3, YS/R
HEL = assay: Cytotoxicity against human HEL cells after 3 days by coulter counter; type: cell-based; details: 72 h
Summary of the method: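 HEL cells seeded at 5 × 10^3 cells/well and allowed to proliferate for 24 h, then exposed to a range of compound concentrations for 3 days at 37 °C. Cells counted with a Coulter counter.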

[17] = Selectivity index, ratio CC50 for human HEL cells to EC50 for Human cytomegalovirus strain AD169; type: toxicity, cell-based; details: read-out: Ratio CC50/EC50; summary of the method: as §2
Human alphaherpesvirus 3 [18] = assay: Antiviral activity against Varicella-zoster virus YS expressing thymidine kinase assessed as reduction of virus induced cytopathicity by cell based assay; type: functional, organism-based; details: Human alphaherpesvirus 3, YS
Coxsackievirus B4 = assay: Antiviral activity against Coxsackievirus B4 assessed as reduction of virus induced cytopathicity by cell based assay; type: functional, organism-based; summary of the method: as §3
Human respirovirus 3 = assay: Antiviral activity against Human parainfluenza virus 3 assessed as reduction of virus induced cytopathicity by cell based assay; type: functional, organism-based; summary of the method: as §3
[19] = tested on: Human immunodeficiency virus 1; assay: Antiviral activity against Human immunodeficiency virus type1 3B infected in human CEM cells assessed as HIV-induced CEM giant cell formation after 4 days by microscopic analysis; type: functional, organism-based; details: Human immunodeficiency virus 1, 3B, CCRF-CEM, 96 h; summary of the method: as §4
[20] = tested on: Respiratory syncytial virus; assay: Antiviral activity against Respiratory syncytial virus Long assessed as reduction of virus induced cytopathicity by cell based assay; type: functional, organism-based; summary of the method: as §3
Sindbis virus = assay: Antiviral activity against Sindbis virus assessed as reduction of virus induced cytopathicity by cell based assay; type: functional, organism-based; summary of the method: as §3
[21] = Selectivity index, ratio CC50 for human HEL cells to EC50 for Varicella-zoster virus YS expressing thymidine kinase; type: toxicity, cell-based; details: read-out: Ratio CC50/EC50; summary of the method: as §2
CCRF-CEM = assay: Cytostatic activity against human CEM cells; type: cell-based
[22] = Selectivity index, ratio CC50 for human HEL cells to EC50 for thymidine kinase-deficient Varicella-zoster virus 07/1; type: toxicity, cell-based; details: read-out: Ratio CC50/EC50; summary of the method: as §2

**Q.** For `CC(CP(=O)(O)O)OCCn1cnc2c(N)ncnc21` (stereo not drawn), which EC50 (Human alphaherpesvirus 1 [1]) is on record?
**A.** The EC50 was 1.3 µM.

**Q.** What about the CC50 (FM3A) of the same compound?
**A.** The CC50 was 2.7 µM.

**Q.** What about the EC50 (Human alphaherpesvirus 3 [2]) of the same compound?
**A.** Its EC50 is 0.11 µM.

**Q.** And the EC50 (Human alphaherpesvirus 2)?
**A.** The EC50 was 2.3 µM.

**Q.** What about the selectivity ratio [3] of the same compound?
**A.** Its selectivity ratio is 6.

**Q.** What about the EC50 (Human alphaherpesvirus 1 [4]) of the same compound?
**A.** The EC50 was 1.7 µM.

**Q.** And the Activity (Punta Toro virus)?
**A.** The Activity was “inactive”.

**Q.** What about the selectivity ratio [5] of the same compound?
**A.** Its selectivity ratio is 6.

**Q.** What about the selectivity ratio [6] of the same compound?
**A.** The selectivity ratio was 6.

**Q.** What about the EC50 (Human alphaherpesvirus 3 [7]) of the same compound?
**A.** Its EC50 is 0.07 µM.

**Q.** What about the EC50 (Human betaherpesvirus 5) of the same compound?
**A.** The EC50 was 0.9 µM.

**Q.** And the Activity [8]?
**A.** Its Activity is “inactive”.

**Q.** And the MCC at 72 h [9]?
**A.** Its MCC at 72 h is 322 µM.

**Q.** And the selectivity ratio [10]?
**A.** The selectivity ratio was 14.

**Q.** What about the selectivity ratio [11] of the same compound?
**A.** The selectivity ratio was 120.

**Q.** And the EC50 (Vaccinia virus)?
**A.** Its EC50 is 27 µM.

**Q.** And the selectivity ratio [12]?
**A.** The selectivity ratio was less than 1.

**Q.** And the CC50 (L1210)?
**A.** Its CC50 is 10 µM.

**Q.** What about the Activity [13] of the same compound?
**A.** The Activity was “inactive”.

**Q.** What about the selectivity ratio [14] of the same compound?
**A.** The selectivity ratio was 120.

**Q.** And the EC50 [15]?
**A.** Its EC50 is 9 µM.

**Q.** What about the EC50 (Human alphaherpesvirus 3 [16]) of the same compound?
**A.** Its EC50 is 0.07 µM.

**Q.** What about the CC50 (HEL) of the same compound?
**A.** Its CC50 is 13 µM.

**Q.** And the selectivity ratio [17]?
**A.** Its selectivity ratio is 14.

**Q.** And the EC50 (Human alphaherpesvirus 3 [18])?
**A.** The EC50 was 0.1 µM.

**Q.** What about the Activity (Coxsackievirus B4) of the same compound?
**A.** The Activity was “inactive”.

**Q.** And the Activity (Human respirovirus 3)?
**A.** The Activity was “inactive”.

**Q.** And the EC50 [19]?
**A.** Its EC50 is 11 µM.

**Q.** What about the Activity [20] of the same compound?
**A.** The Activity was “inactive”.

**Q.** And the Activity (Sindbis virus)?
**A.** Its Activity is “inactive”.

**Q.** What about the selectivity ratio [21] of the same compound?
**A.** The selectivity ratio was 120.

**Q.** And the CC50 (CCRF-CEM)?
**A.** The CC50 was 20 µM.

**Q.** What about the selectivity ratio [22] of the same compound?
**A.** Its selectivity ratio is 120.
